This is a sample that favours compounds with a hit; in the whole collection about 1.4% have one here.
ARFGAP1 inh – inhibits rat ARF GTPase activating protein 1. Q62848. Arfgap1-stimulated ARF1 GTP hydrolysis, GDP FP detection. inhibition, % at 16.5 µM. actives 0.26% (n = 360,000);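 active = inhibition above a per-plate limit, mean inhibition of low control wells plus 3 SD, cut at about 25% in these data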;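 note: 0% = DMSO wells with enzyme and 100% = wells lacking Arfgap1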
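Material: rat Arfgap1 catalytic domain, aa 1-136; also added: human ARF1(Δ1-17)-GTP substrate; compound dosing: one concentration, 16.5 µM, DMSO 1.26%; incubation: GTP hydrolysis reaction 2 h at 25 °C; measured by: Tracer-displacement fluorescence polarization with EDTA stop, 620/688 nm; evaluation: % inhibition from polarization; repeats: one replicate per compound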
ASAP1 GAP inh – blocks human ASAP1-stimulated Arf1 GTP hydrolysis. Q9ULH1. GDP FP detection. inhibition, % at 16.5 µM. actives 0.19% (n = 360,000); in the data active = inhibition above about 25%;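 note: 0% = vehicle with enzyme and substrate and 100% = no enzyme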
Target sequence (Q9ULH1 325-724 limits assumed): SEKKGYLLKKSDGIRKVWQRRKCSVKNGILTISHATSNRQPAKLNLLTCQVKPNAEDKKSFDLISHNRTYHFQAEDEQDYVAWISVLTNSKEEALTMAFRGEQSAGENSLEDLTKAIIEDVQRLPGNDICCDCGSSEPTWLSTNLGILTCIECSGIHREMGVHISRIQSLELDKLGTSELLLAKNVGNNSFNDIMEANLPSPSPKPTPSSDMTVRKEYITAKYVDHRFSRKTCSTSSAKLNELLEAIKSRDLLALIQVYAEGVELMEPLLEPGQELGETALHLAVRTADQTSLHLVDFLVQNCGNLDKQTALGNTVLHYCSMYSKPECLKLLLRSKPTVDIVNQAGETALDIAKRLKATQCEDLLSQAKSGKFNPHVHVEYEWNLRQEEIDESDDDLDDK
MsrA act – activates bovine MsrA enzyme; actives 0.3% (n = 360,000); AID 602163; purified bovine MsrA, absorbance read-out; activation, % at 10.6 µM; in the data active = activation above about 7.5%;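 note: 0% = vehicle and 100% = reference activator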
MsrA inhibitor – inhibitors of bovine MsrA. AID 651718. inhibition, % at 15.5 µM. actives 0.75% (n = 360,000). purified bovine MsrA, absorbance read-out;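 note: 0% = vehicle wells with enzyme and 100% = reference inhibitor wells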
MsrA conf – confirmation of bovine MsrA inhibitors. AID 651822. shares compounds with MsrA inhibitor. purified bovine MsrA, absorbance read-out. inhibition, % at 15.5 µM. actives 41% (n = 2,300);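 note: coupled to thioredoxin reductase with NADPH and selenocystamine and DMSO as substrate; 0% = vehicle only and 100% = full effect of reference inhibitor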
Numbers without * were called inactive; nt = not tested or not shown. Cut-off read from the data, not from the text of the source, unless noted: active = inhibition above about 4.5%; inactive = the rest.

SMILES	ARFGAP1 inh	ASAP1 GAP inh	MsrA act	MsrA inhibitor	MsrA conf
CCOc1ccccc1NC(=O)Cn1c(=O)n(-c2ccc(OC)cc2OC)c(=O)c2c(C)c(C(=O)N(CC)CC)sc21	-5	10	-4	2	nt
Cc1nnc(SCC(=O)NCCC2=CCCCC2)[nH]c1=O	-8	16	-2	-1	nt
O=c1/c(=C/c2ccccn2)sc2n1CN(c1ccccc1)CN=2	13	-8	-5	4.8*	4
COc1ccc(N2C(=O)/C(=C/c3cccnc3)NC2=S)cc1	4	-9	1	0	nt
C=CCN1C(=O)C(CC(=O)NCC)SC1=Nc1ccccc1OC (configuration not stated)	-2	2	0	0	nt
CNc1cncc(-c2cccc(NS(C)(=O)=O)c2)n1	-5	4	-2	5.8*	4
Cc1ccc(/C=N/NC(=O)c2nnn(-c3nonc3N)c2-c2ccc3c(c2)OCO3)s1	5	1	-5	5.0*	4.6*
C[C@H](CO)N1C[C@H](C)[C@@H](CN(C)Cc2ccc(Cl)c(Cl)c2)Oc2c(NS(=O)(=O)c3cccs3)cccc2C1=O	5	2	-12	-2	nt
C(=N\Nc1nc2ccccc2[nH]1)/c1ccncc1	0	-14	-4	5.0*	2
Cc1nn(C(C)C(=O)NCCCc2ccccc2)c(=O)c2nn(-c3ccccc3)c(C)c12 (configuration not stated)	-1	-12	5	0	nt
O=C1OC(c2ccc(Cl)cc2)=N/C1=C\C=C\c1ccco1	0	7	0	4.7*	4
O=C(N/N=C/c1ccc(Br)s1)c1ccco1	-8	-5	-4	4	nt
C=CCn1c2ccccc2c2nnc(SCCN3CCCCC3)nc21	4	1	1	1	nt
COc1cc(/C=C(\C#N)c2nc(-c3cc4ccccc4oc3=O)cs2)ccc1O	9	20	-6	0	nt
Cc1ccc(/C=N/NC(=O)c2nnn(-c3nonc3N)c2CN(C)C)o1	-9	6	-2	3	nt
O=C1N=C(N2CCOCC2)SC1=Cc1ccco1	7	-2	-6	1	nt
COc1ccc(NC(=O)/C(=C/c2cccs2)NC(=O)c2ccco2)cc1	11	8	-9	2	nt
CCOc1ccc(S(=O)(=O)NCCC(=O)NCc2ccco2)cc1	3	-4	-3	-1	nt
COc1ccccc1NS(=O)(=O)c1cccc(NC(=O)CCNC(=O)c2ccccc2OC)c1	6	-11	-3	0	nt
BrC(/C=N/Nc1nc(N2CCOCC2)nc(N2CCOCC2)n1)=C/c1ccccc1	11	10	-2	5.5*	4
COc1ccccc1N(C)C(=O)c1cc(S(=O)(=O)N2CCCC2)cn1C	-4	-4	-2	-1	nt
Cc1c(NC(=S)N/N=C/c2ccc(N(C)C)cc2)c(=O)n(-c2ccccc2)n1C	-4	14	-6	5.0*	4.6*
C(=C\c1ccccc1)/C=N/Nc1nncc(-c2ccccc2)n1	11	-4	nt	43*	1
Cc1ccc(/C=N/Nc2nncc(-c3ccccc3)n2)o1	1	20	-18	5.8*	5.4*
CCOc1cc(/C=C2/NC(=O)NC2=O)cc([N+](=O)[O-])c1O	10	2	-15	5.6*	4
SMILES	ARFGAP1 inh	ASAP1 GAP inh	MsrA act	MsrA inhibitor	MsrA conf
CN(C)/C=N/c1nc2nccc(-c3cccs3)n2n1	7	-4	-7	7.1*	6.1*
Cc1ccc(/C=C/C(=O)Nc2cccc(S(=O)(=O)N3CCOCC3)c2)o1	-14	1	-6	5.0*	4.9*
COc1cccc(N2CCN(C(=O)c3ccc(=O)oc3)CC2C)c1 (configuration not stated)	14	9	-8	4.9*	4
O=C(O)CC1S/C(=N\N=C2CCCCCC2)N(c2ccccc2)C1=O (configuration not stated)	0	5	-13	0	nt
COc1ccc(/C=C(\CC(=O)O)c2nc3ccccc3s2)cc1O	0	-3	-9	5.6*	4
COc1ccc2c(c1OC)C(=O)OC2C1c2c(cc3c(c2OC)OCO3)CCN1C (configuration not stated)	11	0	-9	-1	nt
O=C(/C=C/c1cccs1)Nc1cccc(NC(=O)/C=C/c2cccs2)n1	8	3	-11	7.4*	6.0*
CCN1C(=O)[C@H]2[C@@H](c3ccc(C)cc3)N[C@]3(CCCN(Cc4ccco4)C3=O)[C@H]2C1=O	-3	0	-2	1	nt
CCOc1ccccc1C(=O)Nc1ccc(S(=O)(=O)Nc2nccc(C)n2)cc1	6	5	-4	-1	nt
CCNC(=S)N/N=C/c1cccs1	7	16	-4	5.5*	3
COC(=O)c1cn(-c2nc3ccccc3s2)nn1	7	-4	-2	0	nt
O=C(Nc1ccc(C(=O)O)cc1)/C(=C\C=C\c1ccccc1)NC(=O)c1ccccc1Br	-3	0	-12	8.7*	6.4*
O=C(Nc1nc2ccccc2s1)c1ccc(N2CCCCC2)c([N+](=O)[O-])c1	5	9	-1	4.7*	2
